Hits are enriched below; roughly 2.5% of the tested compounds scored in any of these assays.
MEKK2mut PB1 HTS = signal of MEK5 binding to mutant human MEKK2 PB1 domain; bead flow cytometry, Alexa488-MEK5 binding to MEKK2 mutant; percent response, % at 10 µM; actives 0.35% (n = 290,000); in the data active = percent response above about 24%, passing the limit was not always enough
MEKK3 PB1 HTS = MEKK3-MEK5 PB1 interaction, increase or decrease; actives 1.4% (n = 290,000); binding response (% of control), % at 10 µM; bead-based flow cytometry, Alexa488-MEK5 binding to MEKK3; actives lie on both sides; 0 = blocked by unlabeled MEK5, 100 = vehicle;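 active = binding response more than 3 SD above or below the average of its plate-row segment, actives on both sides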;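 note: Alexa488 bead fluorescence after subtracting the streptavidin-only scavenger bead signal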
Target sequence (Q99759 whole entry, looked up): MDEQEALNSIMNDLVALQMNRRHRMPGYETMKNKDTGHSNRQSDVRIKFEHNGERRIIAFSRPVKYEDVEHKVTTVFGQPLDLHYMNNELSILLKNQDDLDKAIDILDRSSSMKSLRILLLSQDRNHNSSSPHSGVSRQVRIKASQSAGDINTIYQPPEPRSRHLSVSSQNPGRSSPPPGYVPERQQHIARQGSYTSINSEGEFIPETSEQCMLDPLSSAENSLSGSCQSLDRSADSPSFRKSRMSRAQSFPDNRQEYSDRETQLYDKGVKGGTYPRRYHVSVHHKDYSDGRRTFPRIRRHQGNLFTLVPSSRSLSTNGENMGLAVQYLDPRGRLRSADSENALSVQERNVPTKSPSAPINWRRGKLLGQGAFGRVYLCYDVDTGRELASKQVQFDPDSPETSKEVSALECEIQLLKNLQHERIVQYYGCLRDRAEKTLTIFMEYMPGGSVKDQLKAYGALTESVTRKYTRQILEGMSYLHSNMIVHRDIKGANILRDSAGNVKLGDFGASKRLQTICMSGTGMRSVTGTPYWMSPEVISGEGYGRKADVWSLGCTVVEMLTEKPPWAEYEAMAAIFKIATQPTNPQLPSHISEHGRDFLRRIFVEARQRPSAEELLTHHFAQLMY
T cell modulator = modulates CD8 T cell binding to vesicles. 2C CD8+ T cell-vesicle binding, flow cytometry; hits give low values. response (vesicle binding), % at 7 µM. actives 0.068% (n = 330,000). AID 2052;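 active = response, share of CD8 T cells binding vesicles, and their 90th percentile fluorescence all below set limits, cut at about 80% in these data, passing the limit was not always enough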;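 note: values below 100% mean blocked vesicle binding to the CD8+ T cells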
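incubation = binding step 1.5 h, 37 °C, antibody labelling 20 min, ice | test system = 2C mouse CD8+ T cells | read-out basis = percent CD8+ FL2 mean versus row control | controls = Peptide-free naked vesicles (low) and QL9 vesicles with 0.7% DMSO vehicle (high) | detection = flow cytometry of vesicle-bound cells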
UCH37 DUB inh = human UCH37 deubiquitinating enzyme inhibition. AID 588478. actives 0.33% (n = 330,000). purified proteasome/UCH37, Ub-AMC cleavage fluorescence. Q9Y5K5. inhibition, % (test concentration not listed);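 active = mean inhibition over replicate wells above about 20%, limit read from the data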;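 note: 0% = compound-free wells with enzyme and 100% = wells lacking proteasome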
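assay system = human UCH37 enzyme supplied as purified proteasome complex | amount = proteasome at 0.15 nM in the dispensed enzyme solution | schedule = 30 min compound-proteasome preincubation then 25 min substrate reaction, room temperature | measured by = fluorescence, ex 355 nm, em 460 nm | benchmarks = no-proteasome wells (full inhibition) and compound-free wells (no inhibition)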
Rce1 inh = yeast Ras-converting enzyme inhibition; Q03530; yeast membranes, quenched prenylated peptide cleavage fluorescence; calls only; actives 0.27% (n = 290,000);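 active = fall in fluorescence gain of 50% or more versus controls, with final raw signal at or below 3038400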;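 note: plate controls were neutral control wells for no effect and wells lacking membranes for full effect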
MEKK2wt PB1 HTS = raises or lowers MEK5 binding to wildtype human MEKK2 PB1 domain. binding response (% of control), % at 10 µM. AID 1531. bead flow cytometry, Alexa488-MEK5 binding to MEKK2 WT; actives lie on both sides. actives 1.1% (n = 290,000); in the data active = binding response below about 67% or above about 130%
Active calls of the source: *; i = inactive; . = no result given; + = active, no number; [ ] = another dose, or the depositor's remark.

SMILES	MEKK2mut PB1 HTS	MEKK3 PB1 HTS	T cell modulator	UCH37 DUB inh	Rce1 inh	MEKK2wt PB1 HTS
CC(=O)NCc1ccc(S(=O)(=O)NN=Cc2ccc(N(C)C)cc2)cc1	.	.	.	7.3	.	.
CCNC(=O)NC(=O)CSc1ccc(NC(C)=O)cc1	0.0	98.0	155.4	5.5	i	103.0
CCN(CC)Cc1cc2[nH]c3c4ccc(Cl)cc4ncc3c2cc1OC	38.0*	96.0	.	-0.6	i	163.0*
CC(=O)Oc1c2occc2cc2ccc(=O)oc12	3.0	89.0	220.7	-0.7	i	100.0
CC(NC(=O)/C(C#N)=C/c1ccc(Cl)c([N+](=O)[O-])c1)c1ccccc1 (stereo not drawn)	5.0	99.0	152.1	-1.0	+	91.0
Cc1ccccc1C(=O)Nc1ccc(C(=O)N/N=C/c2ccc(O)cc2)cc1	-22.0	92.0	162.5	.	i	59.0*[inhibitor]
CCOCCn1c(CN2CCN(C)CC2)nc2c1c(=O)n(C)c(=O)n2C	5.0	46.0*[inhibitor]	595.9	-2.0	i	42.0*[inhibitor]
O=C(COc1ccccc1)Nc1cccc(-c2nc3cc4ccccc4cc3[nH]2)c1	12.0	106.0	486.4	i	+	132.0
CC(=O)OCC(=O)[C@@]12OC3(CCCC3)O[C@@H]1C[C@H]1[C@@H]3CCC4=CC(=O)C=C[C@]4(C)[C@@]3(F)[C@@H](O)C[C@@]12C	3.0	85.0	592.1	1.6	+	-3.0*
Cc1cc(C)cc(-n2c(C)cc(C=NNC(=O)c3ccncc3)c2C)c1	.	.	.	6.2	.	.
COc1cccc2sc3cc(C#CC4(O)CCCCC4)ccc3c(=O)c12	.	.	334.9	-2.7	.	.
Cc1cc(C)nc(SCC(=O)NN=Cc2sccc2C)n1	.	.	.	3.1	.	.
Cc1cc(=O)[nH]c(N=C(N)Nc2ccc(SC(F)F)cc2)n1	.	.	.	-1.6	.	.
Cc1ccc(C)c(N2CCN(CCCNC(=O)CCC(=O)N3CCOc4ccc(Cl)cc43)CC2)c1	16.0	107.0	262.6	.	i	150.0*
Cc1cnn(-c2cc(NN=Cc3ccccc3Cl)ncn2)c1	.	.	.	4.3	.	.
c1ccc(C2c3c(ccc4ccccc34)Oc3ncn4nc(-c5ccco5)nc4c32)cc1 (stereo not drawn)	-1.0	104.0	216.5	-0.1	i	95.0
O=C(O)CN1C(=O)/C(=C\c2cc(Br)ccc2OCc2ccc(Cl)cc2)SC1=S	-1.0	101.0	178.3	23.0*	i	102.0
COc1ccc(C(CCNC(C)c2ccccc2)C(C)C)cc1 (stereo not drawn)	10.0	103.0	317.7	5.5	i	118.0
CC1(C)Cc2c(C#N)c(NC3CCCCC3)nc(-c3ccco3)c2CO1	1.0	96.0	0.0*	-334.9	i	95.0
Cc1cc(C)n(CCCN2CCC(C(=O)Nc3cccc(-c4cccc(F)c4)c3)CC2)n1	25.0*	109.0	305.8	0.1	i	158.0*
O=C(Nc1c2c(nn1-c1cccc(Cl)c1)CS(=O)(=O)C2)c1ccco1	-14.0	36.0*[inhibitor]	497.0	1.5	i	42.0*[inhibitor]
CCOc1ccccc1C(=O)Nc1ccc(S(=O)(=O)N2CCOCC2)cc1	11.0	108.0	150.7	-3.8	i	107.0
O=C(O)COc1ccccc1C=NNC(=O)CN1CCN(S(=O)(=O)c2ccc(Br)cc2)CC1	.	.	.	4.7	.	.
O=C(Nc1cccc(F)c1)Nc1cccc(Cl)c1	1.0	103.0	231.4	2.6	i	110.0
O=C(c1ccc(N2C(=O)C3CC=C(Cl)CC3C2=O)cc1)N1CCCCC1 (stereo not drawn)	-3.0	89.0	0.0*	2.4	i	95.0
SMILES	MEKK2mut PB1 HTS	MEKK3 PB1 HTS	T cell modulator	UCH37 DUB inh	Rce1 inh	MEKK2wt PB1 HTS
Cc1nc(N2CCCCC2)c(C#N)c(C)c1[N+](=O)[O-]	-48.0	89.0	327.3	5.0	i	170.0*
CC(=O)C(=NNc1ccc(C)cc1)Sc1nncn1C	.	.	.	7.8	.	.
O=C(NN=Cc1cccnc1)c1ccccc1	.	.	.	3.5	.	.
CC(C)c1c(C(=O)N/N=C/c2ccsc2)nnn1-c1nonc1N	3.0	102.0	317.8	.	+	108.0
COc1cccc(C=NNC(=O)c2c(C)nc3ccc(Br)cn23)c1O	.	.	.	45.9*	.	.
CCCCN(CC)CCNC(=O)c1cc2c(=O)n(C)c3ccccc3c2s1	0.0	104.0	400.0	.	i	109.0
COc1ccc(OC)c(/C=N/c2c(-c3ccc(O)c(OC)c3)nc3ccccn23)c1	-8.0	95.0	248.7	.	+	93.0
CC(=NNC(=O)CNC(=O)COc1ccccc1)c1ccco1	.	.	.	1.8	.	.
COc1ccc(-n2nc(C(=O)NCC(=O)NCc3ccc(F)cc3)c3ccccc3c2=O)cc1	-1.0	101.0	270.4	-15.8	+	101.0
COc1ccc(/C=C2\Sc3ccc(C(=O)NCCN4CCCCCC4)cc3N(C)C2=O)cc1	54.0*	108.0	436.4	3.6	i	203.0*
COc1ccc(/C=N/NC(=O)CCn2cnc(-c3ccccc3)c2-c2ccccc2)cc1	2.0	150.0*	161.5	.	i	106.0
Clc1ccc(Sc2ccc(C=Nn3cnnc3)o2)cc1	.	.	.	0.3	.	.
COc1cc(/C=C2\SC(=S)N(NC(=O)c3ccncc3)C2=O)ccc1O	16.0	93.0	123.8	16.1	i	-3.0*
CC(C)NC(=O)Nc1cccc2c1O[C@H](CN(C)C(=O)NC(C)C)[C@@H](C)CN([C@H](C)CO)C2=O	.	.	230.5	20.2*	.	.
COc1cccc(C(=O)C2CCCN(C/C=C/c3ccccc3OC)C2)c1 (stereo not drawn)	-7.0	105.0	263.5	2.7	i	98.0
CC(=NNC(=O)c1ccco1)c1ccc(NC(=O)c2ccc(Br)o2)cc1	.	.	.	6.0	.	.
Cc1ccc2[nH]c(C)c(/C=C/c3cc[n+](C)cc3)c2c1	-17.0	97.0	i	21.7*	i	118.0
COC(=O)c1sccc1NC(=O)c1ccc(Br)o1	7.0	104.0	313.8	0.2	i	106.0
CC(CC(=O)Nc1ccccc1[N+](=O)[O-])=NNC(=O)COc1ccccc1C	.	.	.	2.5	.	.
O=c1cc(-c2cccs2)oc2ccc(Cl)cc12	-5.0	97.0	317.9	-59.8	i	92.0
COc1cccc(N2CCN(C(=O)NC3CCCCC3)CC2)c1	4.0	104.0	421.0	-3.5	.	106.0
O=C(N=C1c2ccccc2CN1c1ccccc1)c1cccc([N+](=O)[O-])c1	4.0	95.0	167.7	2.1	i	5.0*
O=C(NN=Cc1ccncc1)c1ccccc1	.	.	.	31.0*	.	.
COc1ccc2ccccc2c1C=Nn1c(C)cc(C)c(C(N)=O)c1=O	.	.	.	12.4	.	.
CS(=O)(=O)Nc1ccccc1C(=O)NC1CC2CCC1C2 (stereo not drawn)	4.0	101.0	164.2	-43.7	+	99.0
Cc1ccc(-n2nc3c(c2NC(=O)c2ccc4c(c2)OCO4)CS(=O)(=O)C3)cc1	-18.0	2.0*[inhibitor]	509.8	0.6	i	0.0*[inhibitor]
CC(C)CCNC(=O)C(=O)NCCC1=CCCCC1	2.0	105.0	232.7	1.8	i	109.0

Source: PubChem BioAssay (several laboratories)
